The array DNA melting data of Ke et al. (doi:10.1101/2024.01.08.574731)

Columns and labels:
[1] = folding enthalpy; higher = less favourable; fluorescence melt of hairpins on a sequencing array, two-state fit; conditions: sodium 0.088 M
Procedure, shortened: (§1)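 Two-state fits, bootstrapped, provided melting temperature and folding enthalpy from Cy3 fluorescence normalised to pre-quench Cy3 and to control constructs. Library hairpins with annealed Cy3 and quencher oligos were imaged on a sequenced MiSeq flow cell in 50 mM Na-HEPES pH 8.0, 25 mM NaCl, at 2.5 °C intervals up to 60 °C. Four replicates were combined with inverse-variance weighting. A 9.35 °C upward shift was applied to fitted temperatures to match UV melts.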

[2] = melting temperature; fluorescence melt of hairpins on a sequencing array, two-state fit, raised by 9.35 °C to match UV melts; conditions: sodium 0.088 M
Procedure, shortened: as §1

Row | Sequence | folding enthalpy [1] | Tm [2]
1 | GATCTCTCTAGAGATC ((((((....)))))) | -37.4 kcal/mol | 56.3 °C
2 | GATCTCTGCAGAGATC ((((((....)))))) | -41.6 kcal/mol | 57 °C
3 | GATCTCTGGAGAGATC ((((((....)))))) | -34.4 kcal/mol | 53.1 °C
4 | GATCTCTGTCGAGATC ((((((....)))))) | -37.4 kcal/mol | 51.8 °C
5 | GATCTCTTATGAGATC ((((((....)))))) | -43.4 kcal/mol | 54.1 °C
6 | GATCTCTTGGGAGATC ((((((....)))))) | -40.4 kcal/mol | 54 °C
7 | GATCTCTTTGGAGATC ((((((....)))))) | -44.5 kcal/mol | 55.1 °C
8 | GATCTCTTTTGAGATC ((((((....)))))) | -39.2 kcal/mol | 55 °C
9 | GATCTGACACAGATC ((((((...)))))) | -35.7 kcal/mol | 48.1 °C
10 | GATCTGACCACAGATC ((((((....)))))) | -36.3 kcal/mol | 49 °C
11 | GATCTGAGCTCAGATC ((((((....)))))) | -51.6 kcal/mol | 55.6 °C
12 | GATCTGATAACAGATC ((((((....)))))) | -35.7 kcal/mol | 47 °C
13 | GATCTGATCGCAGATC ((((((....)))))) | -11.2 kcal/mol | 42.3 °C
14 | GATCTGATTACAGATC ((((((....)))))) | -40.5 kcal/mol | 50 °C
15 | GATCTGATTGCAGATC ((((((....)))))) | -29.1 kcal/mol | 48.2 °C
16 | GATCTGCAACCAGATC ((((((....)))))) | -31.7 kcal/mol | 46.2 °C
17 | GATCTGCATTCAGATC ((((((....)))))) | -39.6 kcal/mol | 48.9 °C
18 | GATCTGCCACAGATC ((((((...)))))) | -31.8 kcal/mol | 48.9 °C
19 | GATCTGCCATCAGATC ((((((....)))))) | -46 kcal/mol | 49.4 °C
20 | GATCTGCCCCCAGATC ((((((....)))))) | -34.5 kcal/mol | 48.3 °C

Row | Sequence | folding enthalpy [1] | Tm [2]
21 | GATCTGCCCTCAGATC ((((((....)))))) | -42.5 kcal/mol | 49.8 °C
22 | GATCTGCCTACAGATC ((((((....)))))) | -41.8 kcal/mol | 50.8 °C
23 | GATCTGCGAAAGCAAATC (((.(((....))).))) | -18.4 kcal/mol | 36.5 °C
24 | GATCTGCGAAAGCATATC (((.(((....))).))) | -20.7 kcal/mol | 41.1 °C
25 | GATCTGCGCCCAGATC ((((((....)))))) | -29.2 kcal/mol | 48.4 °C
26 | GATCTGCTACCAGATC ((((((....)))))) | -37.4 kcal/mol | 48.8 °C
27 | GATCTGCTCCCAGATC ((((((....)))))) | -37.1 kcal/mol | 47.9 °C
28 | GATCTGCTTTCAGATC ((((((....)))))) | -40.1 kcal/mol | 49.1 °C
29 | GATCTGGAGACAGATC ((((((....)))))) | -33.9 kcal/mol | 52 °C
30 | GATCTGGAGTCAGATC ((((((....)))))) | -48.3 kcal/mol | 48.1 °C
31 | GATCTGGATACAGATC ((((((....)))))) | -34 kcal/mol | 56.7 °C
32 | GATCTGGCAACAGATC ((((((....)))))) | -35 kcal/mol | 57.6 °C
33 | GATCTGGCGGCAGATC ((((((....)))))) | -53.2 kcal/mol | 53.3 °C
34 | GATCTGGCTACAGATC ((((((....)))))) | -42 kcal/mol | 59.4 °C
35 | GATCTGGGACAGATC ((((((...)))))) | -35.5 kcal/mol | 58.1 °C
36 | GATCTGGGCACAGATC ((((((....)))))) | -40 kcal/mol | 59.3 °C
37 | GATCTGGGGTCAGATC ((((((....)))))) | -34.5 kcal/mol | 48.7 °C
38 | GATCTGGGTTCAGATC ((((((....)))))) | -43.3 kcal/mol | 49.4 °C
39 | GATCTGGTATCAGATC ((((((....)))))) | -41.8 kcal/mol | 55.5 °C
